Converted amounts (≈) assume the structure as drawn. The source made the active and inactive calls. No cut-off for these calls is given here.
Tests used:
[1] = system: Pseudomonas aeruginosa; assay: Antibacterial activity against ampicillin/cefotaxime-resistant Pseudomonas aeruginosa ATCC 27853 assessed as inhibition of bacterial growth measured after 16 to 20 hrs by two-fold serial microbroth dilution method; type: functional, organism-based; conditions: time 16-20 hrs
Outline: (§1)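 Broth microdilution MIC in LB and M9 medium. Inoculum adjusted to about 5 × 10⁵ cells/ml. Compound serially diluted twofold. Plates covered and incubated at 37 °C with shaking. OD600 read; MIC taken as the lowest concentration giving no growth after 16–20 h.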

[2] = system: Candida albicans; assay: Antibacterial activity against ampicillin/cefotaxime/tetracycline/ceftriaxone/fosfomycin-resistant Candida albicans 181210169-1 assessed as inhibition of fungal growth measured after 16 to 20 hrs by two-fold serial microbroth dilution method; type: functional, organism-based; conditions: time 16-20 hrs; outline: as §1
[3] = system: Escherichia coli; assay: Antibacterial activity against Escherichia coli ATCC25922 assessed as inhibition of bacterial growth measured after 16 to 20 hrs by two-fold serial microbroth dilution method; type: functional, organism-based; conditions: ATCC 25922, time 16-20 hrs
Outline: (§2)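 Broth microdilution in LB and M9 medium. Inoculum adjusted to about 5 × 10⁵ cells/ml. Compound diluted twofold serially in microplate wells, then plates covered and incubated at 37 °C with shaking. Growth read as OD600. MIC taken as the lowest concentration giving no growth after 16–20 h.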

[4] = system: Enterobacter cloacae; assay: Antibacterial activity against ampicillin/cefotaxime/tetracycline/ceftriaxone-resistant Enterobacter cloacae O3 assessed as inhibition of bacterial growth measured after 16 to 20 hrs by two-fold serial microbroth dilution method; type: functional, organism-based; conditions: time 16-20 hrs; outline: as §1
[5] = system: Bacillus subtilis; assay: Antibacterial activity against Bacillus subtilis 3HM assessed as inhibition of bacterial growth measured after 16 to 20 hrs by two-fold serial microbroth dilution method; type: functional, organism-based; conditions: time 16-20 hrs; outline: as §2
[6] = system: Escherichia coli; assay: Antibacterial activity against ampicillin/cefotaxime/tetracycline/ceftriaxone-resistant Escherichia coli mx7 assessed as inhibition of bacterial growth measured after 16 to 20 hrs by two-fold serial microbroth dilution method; type: functional, organism-based; conditions: time 16-20 hrs; outline: as §1
[7] = system: Staphylococcus aureus; assay: Antibacterial activity against Fosfomycin resistant Staphylococcus aureus ATCC USA 206 assessed as inhibition of bacterial growth measured after 16 to 20 hrs by two-fold serial microbroth dilution method; type: functional, organism-based; conditions: time 16-20 hrs; outline: as §1
[8] = system: Klebsiella aerogenes; assay: Antibacterial activity against Enterobacter aerogenes R41 assessed as inhibition of bacterial growth measured after 16 to 20 hrs by two-fold serial microbroth dilution method; type: functional, organism-based; conditions: time 16-20 hrs; outline: as §2
[9] = system: Morganella morganii; assay: Antibacterial activity against Morganella morganii R36 assessed as inhibition of bacterial growth measured after 16 to 20 hrs by two-fold serial microbroth dilution method; type: functional, organism-based; conditions: time 16-20 hrs; outline: as §2
[10] = system: Hafnia alvei; assay: Antibacterial activity against Ampicillin resistant Hafnia alvei O31 assessed as inhibition of bacterial growth measured after 16 to 20 hrs by two-fold serial microbroth dilution method; type: functional, organism-based; conditions: time 16-20 hrs; outline: as §1
[11] = system: Enterobacter; assay: Antibacterial activity against Enterobacter sp. O54 assessed as inhibition of bacterial growth measured after 16 to 20 hrs by two-fold serial microbroth dilution method; type: functional, organism-based; conditions: time 16-20 hrs; outline: as §2
[12] = system: Escherichia coli; assay: Antibacterial activity against Escherichia coli assessed as inhibition of bacterial growth measured after 16 to 20 hrs by two-fold serial microbroth dilution method; type: functional; conditions: time 16-20 hrs; outline: as §2
[13] = system: Klebsiella oxytoca; assay: Antibacterial activity against Klebsiella oxytoca R48 assessed as inhibition of bacterial growth measured after 16 to 20 hrs by two-fold serial microbroth dilution method; type: functional, organism-based; conditions: time 16-20 hrs; outline: as §2
[14] = system: Klebsiella pneumoniae; assay: Antibacterial activity against ampicillin/fosfomycin-resistant Klebsiella pneumonia 181210171-2 assessed as inhibition of bacterial growth measured after 16 to 20 hrs by two-fold serial microbroth dilution method; type: functional, organism-based; conditions: time 16-20 hrs; outline: as §1
[15] = system: Pseudomonas aeruginosa; assay: Antibacterial activity against Pseudomonas aeruginosa R42 assessed as inhibition of bacterial growth measured after 16 to 20 hrs by two-fold serial microbroth dilution method; type: functional, organism-based; conditions: time 16-20 hrs; outline: as §2
[16] = system: Citrobacter koseri; assay: Antibacterial activity against Citrobacter koseri R38 assessed as inhibition of bacterial growth measured after 16 to 20 hrs by two-fold serial microbroth dilution method; type: functional, organism-based; conditions: time 16-20 hrs; outline: as §2
[17] = system: Proteus vulgaris; assay: Antibacterial activity against Proteus vulgaris O41 assessed as inhibition of bacterial growth measured after 16 to 20 hrs by two-fold serial microbroth dilution method; type: functional, organism-based; conditions: time 16-20 hrs; outline: as §2
[18] = system: Aeromonas; assay: Antibacterial activity against Aeromonas sp. O9 assessed as inhibition of bacterial growth measured after 16 to 20 hrs by two-fold serial microbroth dilution method; type: functional, organism-based; conditions: time 16-20 hrs; outline: as §2
[19] = system: Proteus sp.; assay: Antibacterial activity against ampicillin/cefotaxime/tetracycline/ceftriaxone/fosfomycin-resistant Proteus sp. O14 assessed as inhibition of bacterial growth measured after 16 to 20 hrs by two-fold serial microbroth dilution method; type: functional, organism-based; conditions: time 16-20 hrs; outline: as §1
[20] = Cytotoxicity against human HEK293 cells assessed as reduction in cell viability measured after 28 hrs by PrestoBlue reagent based fluorescence analysis
Outline: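 HEK293 cells seeded at 25*10³ per well in DMEM with 10% FBS, 2 mM L-Glu and 50 µg/ml gentamicin. Cells held 24 h at 37 °C, 5% CO2 before compound was added (final DMSO 0.1%), then incubated 28 h. Viability read by PrestoBlue fluorescence at 590 nm, expressed relative to 0.1% DMSO control (100%). CC50 derived by curve fitting.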

[21] = system: HEK293; assay: Induction of cell cycle arrest in human HEK293 cells assessed as increase in accumulation of cells at G2/M phase at 14.9 uM after 24 hrs by propidium iodide staining based flow cytometry; conditions: hek293, 24 h
Outline: (§3)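 HEK293 cells exposed to compound or vehicle (0.1% DMSO), then harvested by centrifugation (400 × g, 5 min). Fixed/permeabilized in ice-cold 70% ethanol for 24 h at −20 °C, PBS-washed twice, treated with RNase A (0.5 mg/ml) for 5 min at room temperature, then PI (50 µg/ml) for 30 min. DNA content measured by flow cytometry on a linear scale. At least duplicate runs; mean ± S.E.M.; Wilcoxon test versus vehicle.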

[22] = system: HEK293; assay: Induction of cell cycle arrest in human HEK293 cells assessed as decrease in accumulation of cells at G1 phase at 14.9 uM measured after 24 hrs by propidium iodide staining based flow cytometry; conditions: hek293, 24 h; outline: as §3
[23] = system: HEK293; assay: Induction of cell cycle arrest in human HEK293 cells assessed as increase in accumulation of apoptotic cells at sub G1 phase at 14.9 uM after 24 hrs by propidium iodide staining based flow cytometry; conditions: hek293, 24 h; outline: as §3
[24] = system: HEK293; assay: Induction of cell cycle arrest in human HEK293 cells assessed as increase in accumulation of apoptotic cells at sub G1 phase at 12.6 uM after 72 hrs by propidium iodide staining based flow cytometry; conditions: hek293, 72 h; outline: as §3
[25] = system: HEK293; assay: Induction of cell cycle arrest in human HEK293 cells assessed as increase in accumulation of cells at S phase at 12.6 uM after 24 hrs by propidium iodide staining based flow cytometry; conditions: hek293, 24 h; outline: as §3

COc1c2c(cc3c1C(CC(=O)c1ccc(CC(C)C)cc1)[N+](C)(C)CC3)OCO2 (stereo not given)
Activity [1]: inactive | Activity [2]: Active | Activity [3]: Active | Activity [4]: Active | Activity [5]: Active | Activity [6]: Active | Activity [7]: Active | Activity [8]: Active | Activity [9]: Active | Activity [10]: Active | Activity [11]: Active | MIC [12]: 23.3 µM | Activity [13]: Active | Activity [14]: Active | Activity [15]: Active | Activity [16]: Active | Activity [17]: Active | Activity [18]: Active | Activity [19]: Active | CC50 at 28 h [20]: 13.3 µM

COc1c2c(cc3c1C(CC(=O)/C=C/C1=C(C)CCCC1(C)C)[N+](C)(C)CC3)OCO2.[I-] (stereo not given)
Activity [1]: inactive | Activity [2]: Active | Activity [3]: Active | Activity [4]: Active | Activity [5]: Active | Activity [6]: Active | Activity [7]: Active | Activity [21]: Toxic | Activity [8]: Active | Activity [9]: Active | Activity [10]: Active | Activity [11]: inactive | MIC [12]: 22.6 µM | Activity [13]: Active | Activity [14]: Active | Activity [15]: Active | Activity [16]: inactive | Activity [17]: inactive | Activity [18]: Active | Activity [19]: inactive | Activity [22]: Toxic | Activity [23]: Toxic | CC50 at 28 h [20]: 14.9 µM

COc1c2c(cc3c1C(CC(=O)c1ccc4c5c(cccc15)CC4)[N+](C)(C)CC3)OCO2 (stereo not given)
Activity [1]: inactive | Activity [2]: inactive | Activity [3]: inactive | Activity [4]: inactive | Activity [5]: Active | Activity [6]: inactive | Activity [7]: inactive | Activity [8]: inactive | Activity [9]: inactive | Activity [10]: inactive | Activity [11]: inactive | MIC [12]: 12.2 µM | Activity [13]: inactive | Activity [14]: inactive | Activity [15]: inactive | Activity [16]: inactive | Activity [17]: inactive | Activity [18]: inactive | Activity [19]: inactive | CC50 at 28 h [20]: 17 µM

COc1c2c(cc3c1C(CC(=O)c1c(O)n(C)c(=S)n(C)c1=O)N(C)CC3)OCO2 (stereo not given)
Activity [1]: inactive | Activity [2]: Active | Activity [3]: inactive | Activity [4]: inactive | Activity [5]: Active | Activity [6]: inactive | Activity [7]: Active | Activity [8]: inactive | Activity [9]: inactive | Activity [10]: inactive | Activity [11]: Active | MIC [12]: 115 µM (≈ 50 µg/mL) | Activity [13]: inactive | Activity [14]: inactive | Activity [15]: inactive | Activity [16]: inactive | Activity [17]: inactive | Activity [18]: inactive | Activity [19]: inactive | CC50 at 28 h [20]: > 100 µM

CCCc1ccc(C(=O)CC2c3c(cc4c(c3OC)OCO4)CC[N+]2(C)C)cc1.[I-] (stereo not given)
Activity [1]: inactive | Activity [2]: Active | Activity [3]: Active | Activity [4]: Active | Activity [5]: Active | Activity [6]: Active | Activity [7]: Active | Activity [8]: Active | Activity [9]: Active | Activity [10]: Active | Activity [11]: Active | MIC [12]: 11.3 µM | Activity [13]: inactive | Activity [14]: Active | Activity [15]: Active | Activity [16]: inactive | Activity [17]: Active | Activity [18]: Active | Activity [24]: Toxic | Activity [25]: Toxic | Activity [19]: Active | CC50 at 28 h [20]: 12.6 µM

CCOc1ccc(/C=C/C(=O)CC2c3c(cc4c(c3OC)OCO4)CC[N+]2(C)C)cc1 (stereo not given)
Activity [1]: inactive | Activity [2]: inactive | Activity [3]: inactive | Activity [4]: inactive | Activity [5]: inactive | Activity [6]: inactive | Activity [7]: Active | Activity [8]: inactive | Activity [9]: inactive | Activity [10]: inactive | Activity [11]: inactive | MIC [12]: 90.7 µM | Activity [13]: inactive | Activity [14]: inactive | Activity [15]: inactive | Activity [16]: inactive | Activity [17]: Active | Activity [18]: inactive | Activity [19]: inactive | CC50 at 28 h [20]: 17.8 µM

COc1c2c(cc3c1C(CC(=O)/C=C/C1CC=C(C)CC1C)[N+](C)(C)CC3)OCO2 (stereo not given)
Activity [1]: inactive | Activity [2]: Active | Activity [3]: Active | Activity [4]: inactive | Activity [5]: Active | Activity [6]: Active | Activity [7]: Active | Activity [8]: inactive | Activity [9]: Active | Activity [10]: inactive | Activity [11]: inactive | MIC [12]: 46.3 µM | Activity [13]: inactive | Activity [14]: inactive | Activity [15]: inactive | Activity [16]: inactive | Activity [17]: inactive | Activity [18]: inactive | Activity [19]: inactive | CC50 at 28 h [20]: 10.4 µM

COc1c2c(cc3c1C(CC(=O)/C=C/C1C(C)=CCCC1(C)C)[N+](C)(C)CC3)OCO2 (stereo not given)
Activity [1]: inactive | Activity [2]: inactive | Activity [3]: inactive | Activity [4]: inactive | Activity [5]: Active | Activity [6]: inactive | Activity [7]: inactive | Activity [8]: inactive | Activity [9]: inactive | Activity [10]: inactive | Activity [11]: inactive | MIC [12]: 22.6 µM | Activity [13]: inactive | Activity [14]: inactive | Activity [15]: inactive | Activity [16]: inactive | Activity [17]: inactive | Activity [18]: inactive | Activity [19]: inactive | CC50 at 28 h [20]: 16.2 µM
